≈ marks a conversion by molar mass, not a printed value.
Tests used:
[1] = test system: Mycolicibacterium smegmatis; assay: Antimycobacterial activity against Mycobacterium smegmatis MC2 155 after 94 to 98 hrs by microdilution method; format: functional; settings: str. MC2 155
How it was run: (§1)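 Microdilution in TSB broth. Inoculum from colonies grown 96 h on TSA, final 1×10^5 CFU/mL, aerobic 94–98 h at 37 °C, growth read on a plate reader, at least duplicate.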

[2] = test system: Mycolicibacterium smegmatis; assay: Bactericidal activity against Mycobacterium smegmatis MC2 155 after 96 hrs by microdilution method; format: functional; settings: str. MC2 155, 96 h; how it was run: as §1
Staphylococcus aureus [3] = assay: Antibacterial activity against methicillin-resistant Staphylococcus aureus USA300 after 18 to 20 hrs by microdilution method; format: functional
How it was run: (§2)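 EUCAST broth microdilution in LB broth. Inoculum prepared by direct colony suspension from 20–24 h LB agar (E. coli DH10β) or 5% sheep blood BHI agar (MRSA USA300) growth. Final inoculum 2×10^4 CFU/mL, 18–20 h aerobic at 37 °C, growth read on a plate reader, at least duplicate.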

Staphylococcus aureus [4] = assay: Bactericidal activity against methicillin-resistant Staphylococcus aureus USA300 after 18 to 20 hrs by microdilution method; format: functional; how it was run: as §2
Escherichia coli [5] = assay: Antibacterial activity against Escherichia coli DH10beta harboring pHuLUC3 after 18 to 20 hrs by microdilution method; format: functional; how it was run: as §2
Escherichia coli [6] = assay: Bactericidal activity against Escherichia coli DH10beta harboring pHuLUC3 after 18 to 20 hrs by microdilution method; format: functional; how it was run: as §2
Saccharomyces cerevisiae = assay: Antibacterial activity against Saccharomyces cerevisiae after 18 to 20 hrs by microdilution method
How it was run: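 Microdilution in YEP broth against wild-type yeast grown on YEP agar. Final inoculum 1×10^5 CFU/mL. Read after 18–20 h aerobic incubation at 30 °C on plate reader, at least one duplicate.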

Structure (SMILES) | MIC [1] | MBC [2] | MIC (Staphylococcus aureus [3]) | MBC (Staphylococcus aureus [4]) | MIC (Escherichia coli [5]) | MBC (Escherichia coli [6]) | MIC (Saccharomyces cerevisiae)
COC(=O)N(/N=N/c1ccc([N+](=O)[O-])cc1Cl)c1ccc([N+](=O)[O-])cc1Cl | 128 µg/mL (≈ 309 µM) | > 128 µg/mL | 32 µg/mL (≈ 77.3 µM) | 32 µg/mL (≈ 77.3 µM) | 64 µg/mL (≈ 155 µM) | 128 µg/mL (≈ 309 µM) | > 128 µg/mL
O=C(c1ccccc1C(F)(F)F)N(/N=N/c1ccc([N+](=O)[O-])cc1C(F)(F)F)c1ccc([N+](=O)[O-])cc1C(F)(F)F | > 128 µg/mL | – | > 128 µg/mL | – | 128 µg/mL (≈ 215 µM) | 128 µg/mL (≈ 215 µM) | > 128 µg/mL
Clc1ccc(Cl)c(/N=N/Nc2cc(Cl)ccc2Cl)c1 | > 128 µg/mL | – | > 128 µg/mL | – | > 128 µg/mL | – | > 128 µg/mL
CC(=O)N(/N=N/c1ccc([N+](=O)[O-])cc1)c1ccc([N+](=O)[O-])cc1 | > 128 µg/mL | – | > 128 µg/mL | – | 64 µg/mL (≈ 194 µM) | 128 µg/mL (≈ 389 µM) | > 128 µg/mL
CC(=O)N(/N=N/c1ccc([N+](=O)[O-])cc1Cl)c1ccc([N+](=O)[O-])cc1Cl | 16 µg/mL (≈ 40.2 µM) | > 128 µg/mL | 4 µg/mL (≈ 10 µM) | 4 µg/mL (≈ 10 µM) | 64 µg/mL (≈ 161 µM) | > 128 µg/mL | > 128 µg/mL
O=C(c1ccccc1)N(/N=N/c1ccc([N+](=O)[O-])cc1Cl)c1ccc([N+](=O)[O-])cc1Cl | 128 µg/mL (≈ 278 µM) | > 128 µg/mL | 32 µg/mL (≈ 69.5 µM) | 32 µg/mL (≈ 69.5 µM) | 32 µg/mL (≈ 69.5 µM) | 32 µg/mL (≈ 69.5 µM) | > 128 µg/mL
O=C(c1ccccc1F)N(/N=N/c1ccc([N+](=O)[O-])cc1Br)c1ccc([N+](=O)[O-])cc1Br | > 128 µg/mL | – | > 128 µg/mL | – | 128 µg/mL (≈ 226 µM) | 128 µg/mL (≈ 226 µM) | > 128 µg/mL
O=C(c1ccccc1C(F)(F)F)N(/N=N/c1ccc([N+](=O)[O-])cc1Br)c1ccc([N+](=O)[O-])cc1Br | > 128 µg/mL | – | > 128 µg/mL | – | 64 µg/mL (≈ 104 µM) | 64 µg/mL (≈ 104 µM) | > 128 µg/mL
O=C(c1cccc(C(F)(F)F)c1)N(/N=N/c1ccc([N+](=O)[O-])cc1Br)c1ccc([N+](=O)[O-])cc1Br | 128 µg/mL (≈ 207 µM) | > 128 µg/mL | 8 µg/mL (≈ 13 µM) | 8 µg/mL (≈ 13 µM) | 32 µg/mL (≈ 51.9 µM) | 64 µg/mL (≈ 104 µM) | > 128 µg/mL
O=C(c1ccc(F)cc1)N(/N=N/c1ccc([N+](=O)[O-])cc1Br)c1ccc([N+](=O)[O-])cc1Br | > 128 µg/mL | – | > 128 µg/mL | – | 64 µg/mL (≈ 113 µM) | 64 µg/mL (≈ 113 µM) | > 128 µg/mL
CC(=O)OCC(=O)N(/N=N/c1ccc([N+](=O)[O-])cc1Br)c1ccc([N+](=O)[O-])cc1Br | > 128 µg/mL | – | 8 µg/mL (≈ 14.7 µM) | 16 µg/mL (≈ 29.4 µM) | 64 µg/mL (≈ 117 µM) | 64 µg/mL (≈ 117 µM) | > 128 µg/mL
O=C(c1ccccc1F)N(/N=N/c1ccc([N+](=O)[O-])cc1Cl)c1ccc([N+](=O)[O-])cc1Cl | > 128 µg/mL | – | > 128 µg/mL | – | 64 µg/mL (≈ 134 µM) | 128 µg/mL (≈ 268 µM) | > 128 µg/mL
O=C(c1ccccc1C(F)(F)F)N(/N=N/c1ccc([N+](=O)[O-])cc1Cl)c1ccc([N+](=O)[O-])cc1Cl | > 128 µg/mL | – | > 128 µg/mL | – | 64 µg/mL (≈ 121 µM) | 128 µg/mL (≈ 242 µM) | > 128 µg/mL
O=C(c1cccc(C(F)(F)F)c1)N(/N=N/c1ccc([N+](=O)[O-])cc1Cl)c1ccc([N+](=O)[O-])cc1Cl | 32 µg/mL (≈ 60.6 µM) | > 128 µg/mL | 8 µg/mL (≈ 15.1 µM) | 8 µg/mL (≈ 15.1 µM) | 32 µg/mL (≈ 60.6 µM) | 64 µg/mL (≈ 121 µM) | > 128 µg/mL
O=C(c1ccc(C(F)(F)F)cc1)N(/N=N/c1ccc([N+](=O)[O-])cc1Cl)c1ccc([N+](=O)[O-])cc1Cl | 16 µg/mL (≈ 30.3 µM) | > 128 µg/mL | 8 µg/mL (≈ 15.1 µM) | 8 µg/mL (≈ 15.1 µM) | 64 µg/mL (≈ 121 µM) | 128 µg/mL (≈ 242 µM) | > 128 µg/mL
O=C(c1cccc(F)c1)N(/N=N/c1ccc([N+](=O)[O-])cc1Cl)c1ccc([N+](=O)[O-])cc1Cl | > 128 µg/mL | – | 16 µg/mL (≈ 33.5 µM) | 16 µg/mL (≈ 33.5 µM) | 64 µg/mL (≈ 134 µM) | 64 µg/mL (≈ 134 µM) | > 128 µg/mL
Fc1ccc(/N=N/Nc2ccc(F)cc2C(F)(F)F)c(C(F)(F)F)c1 | > 128 µg/mL | – | > 128 µg/mL | – | > 128 µg/mL | – | > 128 µg/mL
O=C(c1cccnc1)N(/N=N/c1ccc([N+](=O)[O-])cc1Cl)c1ccc([N+](=O)[O-])cc1Cl | 64 µg/mL (≈ 139 µM) | 128 µg/mL (≈ 278 µM) | 32 µg/mL (≈ 69.4 µM) | 32 µg/mL (≈ 69.4 µM) | 32 µg/mL (≈ 69.4 µM) | 32 µg/mL (≈ 69.4 µM) | > 128 µg/mL
O=C(c1ccncc1)N(/N=N/c1ccc([N+](=O)[O-])cc1)c1ccc([N+](=O)[O-])cc1 | > 128 µg/mL | – | 128 µg/mL (≈ 326 µM) | 128 µg/mL (≈ 326 µM) | 16 µg/mL (≈ 40.8 µM) | 32 µg/mL (≈ 81.6 µM) | > 128 µg/mL
O=C(CCl)N(/N=N/c1ccc([N+](=O)[O-])cc1Br)c1ccc([N+](=O)[O-])cc1Br | > 128 µg/mL | – | > 128 µg/mL | – | 64 µg/mL (≈ 123 µM) | 128 µg/mL (≈ 245 µM) | > 128 µg/mL
O=C(c1cccnc1)N(/N=N/c1ccc([N+](=O)[O-])cc1Br)c1ccc([N+](=O)[O-])cc1Br | 64 µg/mL (≈ 116 µM) | 128 µg/mL (≈ 233 µM) | 32 µg/mL (≈ 58.2 µM) | 32 µg/mL (≈ 58.2 µM) | 16 µg/mL (≈ 29.1 µM) | 32 µg/mL (≈ 58.2 µM) | > 128 µg/mL
O=C(CCl)N(/N=N/c1ccc(C(F)(F)F)cc1C(F)(F)F)c1ccc(C(F)(F)F)cc1C(F)(F)F | – | – | > 128 µg/mL | > 128 µg/mL | – | – | > 128 µg/mL
O=C(c1cccnc1)N(/N=N/c1ccc([N+](=O)[O-])cc1F)c1ccc([N+](=O)[O-])cc1F | > 128 µg/mL | – | 64 µg/mL (≈ 149 µM) | 64 µg/mL (≈ 149 µM) | 128 µg/mL (≈ 299 µM) | > 128 µg/mL | > 128 µg/mL
FC(F)(F)c1ccc(/N=N/Nc2ccc(C(F)(F)F)cc2C(F)(F)F)c(C(F)(F)F)c1 | – | – | > 128 µg/mL | – | – | – | > 128 µg/mL
O=C(CCl)N(/N=N/c1ccc(Cl)cc1C(F)(F)F)c1ccc(Cl)cc1C(F)(F)F | – | – | > 128 µg/mL | > 128 µg/mL | – | – | > 128 µg/mL
O=C(c1cccnc1)N(/N=N/c1ccc([N+](=O)[O-])c(C(F)(F)F)c1)c1ccc([N+](=O)[O-])c(C(F)(F)F)c1 | 64 µg/mL (≈ 121 µM) | > 128 µg/mL | 4 µg/mL (≈ 7.57 µM) | 4 µg/mL (≈ 7.57 µM) | 32 µg/mL (≈ 60.6 µM) | 64 µg/mL (≈ 121 µM) | > 128 µg/mL
Ic1ccccc1/N=N/Nc1ccccc1I | > 128 µg/mL | – | > 128 µg/mL | – | > 128 µg/mL | – | > 128 µg/mL
O=C(c1cccnc1)N(/N=N/c1ccc([N+](=O)[O-])cc1)c1ccc([N+](=O)[O-])cc1 | > 128 µg/mL | – | 64 µg/mL (≈ 163 µM) | 128 µg/mL (≈ 326 µM) | 8 µg/mL (≈ 20.4 µM) | 16 µg/mL (≈ 40.8 µM) | > 128 µg/mL
O=C(c1ccncc1)N(/N=N/c1ccc([N+](=O)[O-])cc1F)c1ccc([N+](=O)[O-])cc1F | > 128 µg/mL | – | 32 µg/mL (≈ 74.7 µM) | 32 µg/mL (≈ 74.7 µM) | > 128 µg/mL | – | > 128 µg/mL
